In the array DNA melting data of Ke et al. (doi:10.1101/2024.01.08.574731):

How the values were obtained:
[1] = melting temperature; fluorescence melt of hairpins on a sequencing array, two-state fit, raised by 9.35 °C to match UV melts; conditions: sodium 0.088 M
Procedure, shortened: (§1)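 Cy3 signals were normalised both to pre-quench Cy3 and to control constructs. They came from library hairpins carrying annealed Cy3 and quencher oligos on a sequenced MiSeq flow cell, imaged in 50 mM Na-HEPES pH 8.0, 25 mM NaCl, in 2.5 °C steps up to 60 °C. Bootstrapped two-state fits gave melting temperature and folding enthalpy, and four replicates were combined by inverse variance. Fitted temperatures were then raised by 9.35 °C to match UV melts.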

[2] = folding enthalpy; higher = less favourable; fluorescence melt of hairpins on a sequencing array, two-state fit; conditions: sodium 0.088 M
Procedure, shortened: as §1

Row | Sequence | Tm [1] [°C] | folding enthalpy [2] [kcal/mol]
1 | GATCCAGAGCTGGATC ((((((....)))))) | 50.4 | -37.6
2 | GCGTCGCGAAAGCTACGC ((((.((....)).)))) | 66.9 | -29.4
3 | GAGCTTGCGAAAGCACTC (((..(((....)))))) | 39.7 | -10.9
4 | GATGGTGGAAACACTGTC ((..(((....)))..)) | 35.8 | -15.5
5 | GAGCCCGAAAGGGGGCTC ((((((....)))..))) | 68.6 | -22.8
6 | GATCTGAAAAGATC (((((....))))) | 45.6 | -28.2
7 | GACTTGGAAACAAGTC ((((((....)))))) | 54.2 | -38.5
8 | GGTGAACGAAAGTTGACC (((.(((....))).))) | 48.9 | -30.4
9 | GAGCCCGCGAAAGCGCTC (((..(((....)))))) | 39.2 | -11.2
10 | GTGTGAGGAAACTCATAC ((.((((....)))).)) | 44.9 | -36.5
11 | GTTGAAGGAAACTTTAAC (((.(((....))).))) | 32.1 | -17.7
12 | GCGCTGCGAAAGCATCGC (((.(((....))).))) | 58.6 | -60.2
13 | GGTGACGGAAACGTCGCC ((.((((....)))).)) | 64.6 | -34
14 | GCCCCTTCGAAAGAAGGC (((..(((....)))))) | 37 | -8.55
15 | GGCCTAGGAAACCAGGCC (((((.(....).))))) | 53.9 | -49.6
16 | GCGACAGGAAACCGTCGC (((((.(....).))))) | 58.8 | -43.4
17 | GTGCCCGAAAGGGTGCAC ((((((....)))..))) | 55.3 | -14.6
18 | GCCAAAGGAAACTTTGGC (((((((....))))))) | 64 | -44.4
19 | GAAACCGAAAGGTACTTC ((((((....)))..))) | 34.6 | -17.8
20 | GATCGAGTTTCGATC ((((((...)))))) | 53 | -31.4
21 | GCGCAACGAAAGTTCCGC (((.(((....))).))) | 49.3 | -30.5
22 | GCAATGCGAAAGCTTCGC ((.(.((....)).).)) | 44 | -11.9
23 | GCTAGGGAAACCTAGC ((((((....)))))) | 58.4 | -36.9

Row | Sequence | Tm [1] [°C] | folding enthalpy [2] [kcal/mol]
24 | GGGCACGAAAGTGCTCCC ((((((....)))..))) | 53.1 | -9.92
25 | GATCGGACAACCGATC ((((((....)))))) | 53.5 | -34.7
26 | GGTGCCGAAAGGCAGACC ((((((....)))..))) | 52.2 | -12.1
27 | GGGTCGGCGAAAGCCCCC (((..(((....)))))) | 46.1 | -13.9
28 | GCAGATGGAAACATCTAC (.(((((....))))).) | 34.7 | -19.1
29 | GCCGAGCGAAAGCCCTGC ((.(.((....)).).)) | 33.5 | -13.7
30 | GATCATCCAATGATC ((((((...)))))) | 46.9 | -31.4
31 | GATCGCTCTGCGATC ((((((...)))))) | 68.5 | -41.8
32 | GATCCTGTTCAGGATC ((((((....)))))) | 56.8 | -39.1
33 | GACGGGGGAAACTCCGTC (((((.(....).))))) | 58.1 | -37.9
34 | GGTCGTCGAAAGACACC (((.(((....)))))) | 52.1 | -22.1
35 | GCCCCGGGAAACCGGAGC ((.((((....)))).)) | 56.1 | -22.7
36 | GTTGCGCGAAAGCGAAC (((.(((....)))))) | 45.5 | -13.4
37 | GATCAACAGGTTGATC ((((((....)))))) | 51.4 | -36.2
38 | GTCATCGGAAACGATAAC ((.((((....)))).)) | 32.2 | -19.7
39 | GAACTCGGAAACGAGCTC ((.((((....)))).)) | 42.2 | -19
40 | GCACAGGGAAACCTGCAC (..((((....))))..) | 28.4 | -10.3
41 | GCGCCTGGAAACGGGTGC ((.((.(....).)).)) | 52.3 | -46.3
42 | GCACTGCGAAAGCAAGGC ((..(((....)))..)) | 47.5 | -17.8
43 | GCGGTCGAAAGACATCGC ((((((....)))..))) | 49.1 | -20.7
44 | GTACCGGGAAACTGGTAC (((((.(....).))))) | 51.4 | -33.2
45 | GTATTCCGAAAGGACTAC (((.(((....))).))) | 38.2 | -26.4
46 | GATCGGGGAAACCCGGTC ((.((((....)))).)) | 53.8 | -26.8

Row | Sequence | Tm [1] [°C] | folding enthalpy [2] [kcal/mol]
47 | GATCGTCATAACGATC ((((((....)))))) | 55 | -38.8
48 | GTCCACGAAAGTGGCGAC ((((((....)))..))) | 58.8 | -13.4
49 | GATGGCGAAAGCCAAATC ((((((....)))..))) | 33.9 | -9.36
50 | GTAACCGAAAGGTCTAC ((((((....))).))) | 35.5 | -13.4
51 | GATCCTGGGAGGATC ((((((...)))))) | 51 | -33.8
52 | GCGGAAGGAAACCTCCGC (((((.(....).))))) | 54.1 | -33.2
53 | GAGGTTGCGAAAGCACTC (((..(((....)))))) | 33.9 | -11.3
54 | GGAATAGGAAACCATTCC (((((.(....).))))) | 34.3 | -25.7
55 | GATGCGCGAAAGCGGATC (((.(((....))).))) | 64.5 | -30.6
56 | GGACTGGAAACAGTCC ((((((....)))))) | 59.8 | -30.2
57 | GTCTGCGGAAACACAGAC (((((.(....).))))) | 46.7 | -44.1
58 | TCTGGGAAACCAGA (((((....))))) | 47.1 | -15
59 | GCGCGCGAAAGCGACCGC ((((((....)))..))) | 54.3 | -16.8
60 | GGGACCGAAAGGTGCCC ((((((....))).))) | 61 | -17.7
61 | GGCTGAGGAAACTCAACC ((.((((....)))).)) | 41.2 | -32.5
62 | GGCAATGGAAACGTTGCC (((((.(....).))))) | 54.5 | -56.8
63 | GTCAGAGGAAACCCTGAC (((((.(....).))))) | 43.8 | -32.4
64 | GGGTGAGAAATCACCC ((((((....)))))) | 61.6 | -37.1
65 | GATCAGTCCACTGATC ((((((....)))))) | 54.3 | -37.6
66 | GACATGCGAAAGCAGTC (((.(((....)))))) | 51.9 | -16.9
67 | GATATCGGAAACGACATC (((.(((....))).))) | 32.7 | -27.9
68 | GATCAGCATCCTGATC ((((((....)))))) | 48 | -32.5
69 | GCTGGTGAAAACCAGC ((((((....)))))) | 69.1 | -22.6
